Test results published in article PMC4076036 (Journal of Natural Products, 2014).

Experiments:
melan-a melanocytes [1] = assay: Confocal immunofluorescence microscopy of tyrosinase localization; type: cell-based, mouse
melan-a tyrosinase = molecular target: T1, melan-a tyrosinase (Mus musculus, UniProt P11344); type: biochemical; details: for type of tyrosinase inhibition: Lineweaver–Burk plot, L-DOPA
T1 sequence (P11344 19-533): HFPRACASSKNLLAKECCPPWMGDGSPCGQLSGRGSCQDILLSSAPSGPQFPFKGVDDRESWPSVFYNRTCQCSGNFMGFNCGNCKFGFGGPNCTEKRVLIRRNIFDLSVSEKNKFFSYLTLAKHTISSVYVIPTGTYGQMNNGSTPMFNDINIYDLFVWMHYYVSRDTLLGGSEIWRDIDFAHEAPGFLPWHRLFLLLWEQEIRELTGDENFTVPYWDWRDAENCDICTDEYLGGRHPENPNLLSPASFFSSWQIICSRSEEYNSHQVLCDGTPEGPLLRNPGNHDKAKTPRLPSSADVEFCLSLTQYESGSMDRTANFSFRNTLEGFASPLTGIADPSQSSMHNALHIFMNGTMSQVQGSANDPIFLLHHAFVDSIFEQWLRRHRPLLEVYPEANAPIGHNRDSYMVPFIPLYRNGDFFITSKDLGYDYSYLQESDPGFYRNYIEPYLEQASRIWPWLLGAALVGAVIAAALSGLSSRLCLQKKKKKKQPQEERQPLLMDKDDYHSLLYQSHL

tyrosinase [2] = molecular target: T2, tyrosinase (Mus musculus, UniProt P11344); assay: Tyrosinase activity in treated melan-a cells; type: cell-based; details: 60 μM, 3 days, 20 nM TPA; TPA alone 100%
T2 sequence (P11344 19-533): T1 sequence (P11344 19-533)

melan-a melanocytes [3] = assay: Sulforhodamine B cytotoxicity assay; type: cell-based, mouse; details: 3 days, with or without forskolin
Summary of the method: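 Melan-a cells in RPMI-1640 with 5% FBS and antibiotics were seeded at 20 000 cells/0.1 mL/well. They were exposed to the test compound for 72 h in medium with 20 nM TPA, 1 μM forskolin, or vehicle alone. Viability was read by the sulforhodamine B colorimetric assay. Values are mean ± SD of triplicate experiments.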

MITF, tyrosinase, TRP-1 = type: cell-based, mouse; details: 1 day, forskolin-supplemented medium
Summary of the method: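 Melan-a cells were co-treated with 1 μM forskolin, with or without the test compound, for 1 day. Proteins were extracted in PhosphoSafe buffer, run on 10% SDS-PAGE, semidry-transferred to PVDF and blocked in 3% BSA. Blots were probed for tyrosinase, TRP-1, TRP-2, MITF and β-actin, then HRP secondary antibodies (1 h, room temperature). Detection was by ECL, with stripping before reprobing.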

tyrosinase/TRP-1 complex = assay: Co-immunoprecipitation with antibody against TRP-1; type: cell-based, mouse; details: 3 days, forskolin-supplemented medium
tyrosinase [4] = assay: Glycosylation analysis of tyrosinase; type: cell-based, mouse; details: forskolin-supplemented medium, Endo H digestion

Vmax (melan-a tyrosinase)	type of tyrosinase inhibition (melan-a tyrosinase)	colocalization of calnexin and tyrosinase (melan-a melanocytes [1]; 85 μM, 1 day, positive control)	reversibility of binding to tyrosinase (melan-a tyrosinase; tyrosinase mixed with compound 24 h prior to kinetic analysis)	tyrosinase activity (tyrosinase [2]) [%]	SMILES	colocalization of tyrosinase and Lamp-1 (melan-a melanocytes [1]; 15 μM, 4 days)	cytotoxic effect (melan-a melanocytes [3])	TRP-1 expression (MITF, tyrosinase, TRP-1)	expression of MITF (MITF, tyrosinase, TRP-1)	expression of tyrosinase (MITF, tyrosinase, TRP-1)	tyrosinase co-immunoprecipitated with TRP-1 (tyrosinase/TRP-1 complex)	tyrosinase localization (calnexin/ER, Lamp-1/lysosome) (melan-a melanocytes [1]; 60 μM, 3 days)	immature Endo H-sensitive form of tyrosinase (tyrosinase [4])
					CC(=O)[C@H]1CC[C@H]2[C@@H]3CCC4=CC(=O)CC[C@]4(C)[C@H]3CC[C@]12C [progesterone]	Colocalization of both tyrosinase and Lamp-1 were also observed							
2.5 × 10^–4 ΔA490/s	noncompetitive	clearly colocalize to the ER			Oc1ccc(/C=C/c2cc(O)cc(O)c2)cc1 [resveratrol, reference compound]								
	noncompetitive		likely reversible	65	OC[C@H]1O[C@@H](Oc2c(O)cc(O)cc2/C=C/c2ccc(O)cc2)[C@H](O)[C@@H](O)[C@@H]1O [Compound 1, 2,3,5,4′-Tetrahydroxystilbene-2-O-β-D-glucopyranoside]		did not exert any cytotoxic effect	not prominent	suppressed	suppressed	reduction of immunoprecipitated tyrosinase	no aberrant tyrosinase is trapped in the ER and lysosome	No immature Endo H-sensitive form of tyrosinase was present
